Experimental data from ChEMBL document CHEMBL1144684, “Evaluation of a series of naphthamides as potent, orally active vascular endothelial growth factor receptor-2 tyrosine kinase inhibitors” (J Med Chem, 2008).
Activity calls are given as the source filed them. The calls are words filed in the database; no cut-off is given here.

How the values were obtained:
[1] = molecular target: Hepatocyte growth factor receptor (Homo sapiens, UniProt P08581); assay: Inhibition of c-Met
[2] = Volume of distribution at steady state in Sprague-Dawley rat at 1 mg/kg, iv; format: ADME, organism-based; design: dose 1 mg/kg, route intravenous; settings: in vivo, read-out: Vdss
Procedure, shortened: (§1)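 Male Sprague–Dawley rats given 1 mg/kg iv via femoral vein as DMSO solution or 10 mg/kg by oral gavage as OraPlus suspension, pH adjusted to 2.0–2.2 with methanesulfonic acid. Serial jugular blood over 12–24 h; plasma protein-precipitated with acetonitrile, quantified by LC-MS/MS (MRM) with internal standard; noncompartmental parameters.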

[3] = molecular target: Tyrosine-protein kinase Lck (Homo sapiens, UniProt P06239); assay: Inhibition of Lck
[4] = AUC in VEGF-soaked disk implanted in Sprague-Dawley rat; format: ADME, organism-based; settings: plasma
[5] = Intrinsic clearance in human liver microsomes at 1 uM; format: ADME, Microsome; settings: read-out: Stability
Procedure, shortened: (§2)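 Human or rat liver microsomes (0.25 mg protein/mL) with 1 mM NADPH, 2 mM MgCl2 in 50 mM potassium phosphate pH 7.4 at 37 °C; compound 1 µM final. Sampled 0–40 min into acetonitrile, LC-MS/MS; ln % remaining vs time slope gives T1/2; CLint = (0.693/T1/2)/0.25 mg/mL.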

[6] = molecular target: Vascular endothelial growth factor receptor 1 (Homo sapiens, UniProt P17948); assay: Inhibition of human VEGFR1
[7] = Tmax in Sprague-Dawley rat at 2 mg/kg, po; format: ADME, organism-based; design: dose 2 mg/kg, route oral; settings: in vivo
Procedure, shortened: (§3)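 Male Sprague–Dawley rats dosed iv at 0.5 mg/kg as DMSO solution or po at 2 mg/kg as suspension in 100% OraPlus. Serial jugular blood, plasma LC-MS/MS quantitation, noncompartmental analysis.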

Liver microsomes [8] = assay: Metabolic stability assessed as covalent binding in presence of NADPH in rat liver microsomes at 10 uM after 1 hr; format: ADME, Microsome
Procedure, shortened: (§4)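 14C-labelled compound at 10 µM with human or rat liver microsomes (1 mg/mL) in 0.1 M potassium phosphate pH 7.4, with or without 1 mM NADPH and 1 mM glutathione, 60 min; quenched with ice-cold acetonitrile. Pellet washed with 80% methanol and ethanol/ether, solubilized, protein by BCA, radioactivity by scintillation counting.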

[9] = Cmax in VEGF-soaked disk implanted in Sprague-Dawley rat; format: ADME, organism-based; settings: in vivo
Liver microsomes [10] = assay: Metabolic stability assessed as covalent binding in presence of NADPH in human liver microsomes at 10 uM after 1 hr; format: ADME, Microsome; procedure, shortened: as §4
Aurora kinase B = Aurora kinase B (Homo sapiens, UniProt Q96GD4); assay: Inhibition of Aurora B
[11] = molecular target: Vascular endothelial growth factor receptor 3 (Homo sapiens) (UniProt P35916); assay: Inhibition of human VEGFR3
Liver microsomes [12] = assay: Metabolic stability assessed as covalent binding in absence of NADPH in rat liver microsomes at 10 uM after 1 hr; format: ADME, Microsome; procedure, shortened: as §4
[13] = AUC (0 to infinity) in Sprague-Dawley rat at 2 mg/kg, po; format: ADME, organism-based; design: time infinity, dose 2 mg/kg, route oral; settings: plasma
Procedure, shortened: (§5)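 Male Sprague–Dawley rats dosed iv via femoral vein as DMSO solution (1 or 0.5 mg/kg) or po by gavage as OraPlus suspension (pH 2.0–2.2 with methanesulfonic acid; 10 or 2 mg/kg). Serial jugular blood over 12–24 h; plasma acetonitrile precipitation, LC-MS/MS (MRM) with internal standard; noncompartmental parameters.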

[14] = Clearance in Sprague-Dawley rat at 1 mg/kg, iv; format: ADME, organism-based; design: dose 1 mg/kg, route intravenous; settings: in vivo; procedure, shortened: as §5
Rattus norvegicus = assay: Inhibition of VEGF-induced angiogenesis in VEGF-soaked disk implanted in Sprague-Dawley rat cornea assessed as number of blood vessels intersecting the midpoint between disk and limbus after 7 days; format: functional; settings: 168 h
HUVEC [15] = assay: Selectivity of IC50 for VEGF-induced proliferation over IC50 for bFGF-induced proliferation of HUVEC; format: functional, Homo sapiens
Procedure, shortened: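 HUVECs were seeded at 3000 cells/well in DMEM/10% FBS with pen/strep and cultured for 22 h. They were preincubated 2 h with serially diluted compound, then stimulated with 50 ng/mL VEGF or 20 ng/mL bFGF for 72 h at 37 °C, 5% CO2. Cells were washed, frozen at -70 °C and stained with CyQuant. IC50s came from a four-parameter logistic fit, averaged over ≥2 experiments; the VEGF IC50 was compared against the bFGF IC50.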

[16] = molecular target: Tyrosine-protein kinase Lyn (Homo sapiens, UniProt P07948); assay: Inhibition of Lyn
[17] = molecular target: Macrophage colony-stimulating factor 1 receptor (Homo sapiens) (UniProt P07333); assay: Inhibition of c-fms
[18] = Oral bioavailability in Sprague-Dawley rat at 2 mg/kg; format: ADME, organism-based; settings: in vivo; procedure, shortened: as §3
[19] = molecular target: Mast/stem cell growth factor receptor Kit (Homo sapiens) (UniProt P10721); assay: Inhibition of c-Kit
Mus musculus [20] = assay: Inhibition of VEGF-induced vascular permeability in HEK293 cells expressing mouse recombinant VEGF implanted in CD1 nu/nu mouse assessed as Matrigel plug at 3 mg/kg, po after 6 hrs; format: functional, organism-based; design: dose 3 mg/kg
Procedure, shortened: (§6)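 HEK293 cells expressing murine VEGF (or vector) suspended in Matrigel, injected sc ventrally into CD-1 nu/nu mice. At 24 h, single oral gavage dose as OraPlus suspension; 6 h later Evans blue quantified in 1 cm2 skin over plug; plasma level taken at 6 h; n = 5/group.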

[21] = Aqueous solubility in 0.01 N Hcl; format: physicochemical
[22] = molecular target: Platelet-derived growth factor receptor alpha (Homo sapiens) (UniProt P16234); assay: Inhibition of PDGFRalpha
[23] = Half life in Sprague-Dawley rat at 1 mg/kg, iv; format: ADME, organism-based; design: dose 1 mg/kg, route intravenous; settings: in vivo; procedure, shortened: as §5
Angiopoietin-1 receptor = Angiopoietin-1 receptor (Homo sapiens, UniProt Q02763); assay: Inhibition of Tie2
Liver microsomes [24] = assay: Metabolic stability assessed as covalent binding in presence of NADPH and GSH in rat liver microsomes at 10 uM after 1 hr; format: ADME, Microsome; procedure, shortened: as §4
Liver microsomes [25] = assay: Metabolic stability assessed as covalent binding in presence of NADPH and GSH in human liver microsomes at 10 uM after 1 hr; format: ADME, Microsome; procedure, shortened: as §4
HUVEC [26] = assay: Inhibition of bFGF-induced proliferation of HUVEC; format: functional, cell-based; settings: Homo sapiens
Procedure, shortened: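 HUVEC seeded at 3000/well in DMEM with 10% FBS, 22 h; 2 h preincubation with serial compound dilutions, then 50 ng/mL VEGF or 20 ng/mL bFGF for 72 h at 37 °C. Freeze–thaw, CyQuant DNA dye read-out; IC50 by four-parameter logistic fit, averaged over ≥2 experiments.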

[27] = molecular target: Vascular endothelial growth factor receptor 2 (Homo sapiens, UniProt P35968)
Liver microsomes [28] = assay: Metabolic stability assessed as covalent binding in absence of NADPH in human liver microsomes at 10 uM after 1 hr; format: ADME, Microsome; procedure, shortened: as §4
[29] = Cmax in Sprague-Dawley rat at 2 mg/kg, po; format: ADME, organism-based; design: dose 2 mg/kg, route oral; settings: in vivo; procedure, shortened: as §5
HUVEC [30] = assay: Inhibition of VEGF-induced proliferation of HUVEC; format: functional, cell-based; settings: Homo sapiens
Aurora kinase A = molecular target: T1, Aurora kinase A (Homo sapiens, UniProt O14965); assay: Inhibition of Aurora A
T1 sequence (O14965 whole entry): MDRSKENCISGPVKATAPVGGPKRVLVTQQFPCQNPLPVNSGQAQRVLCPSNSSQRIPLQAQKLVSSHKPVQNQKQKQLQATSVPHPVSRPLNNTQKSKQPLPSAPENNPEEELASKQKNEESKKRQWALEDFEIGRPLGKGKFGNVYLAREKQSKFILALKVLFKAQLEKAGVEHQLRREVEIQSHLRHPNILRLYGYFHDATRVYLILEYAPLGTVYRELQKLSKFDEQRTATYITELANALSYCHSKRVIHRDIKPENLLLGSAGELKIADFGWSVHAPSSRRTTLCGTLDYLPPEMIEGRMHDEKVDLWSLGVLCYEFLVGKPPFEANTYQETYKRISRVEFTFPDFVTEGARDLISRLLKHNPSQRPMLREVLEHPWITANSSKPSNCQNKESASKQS

[31] = Intrinsic clearance in rat liver microsomes at 1 uM; format: ADME, Microsome; settings: read-out: Stability; procedure, shortened: as §2
[32] = molecular target: Receptor-type tyrosine-protein kinase FLT3 (Homo sapiens) (UniProt P36888); assay: Inhibition of Flt3
[33] = Tmax in Sprague-Dawley rat at 10 mg/kg, po; format: ADME, organism-based; design: dose 10 mg/kg, route oral; settings: in vivo; procedure, shortened: as §1
[34] = molecular target: Tyrosine-protein kinase ABL1 (Homo sapiens, UniProt P00519)
Mus musculus [35] = assay: Inhibition of VEGF-induced vascular permeability in HEK293 cells expressing mouse recombinant VEGF implanted in CD1 nu/nu mouse assessed as Matrigel plug at 10 mg/kg, po after 6 hrs; format: functional, organism-based; design: dose 10 mg/kg; procedure, shortened: as §6
[36] = Cmax in Sprague-Dawley rat at 10 mg/kg, po; format: ADME, organism-based; design: dose 10 mg/kg, route oral; settings: in vivo; procedure, shortened: as §5
[37] = molecular target: Tyrosine-protein kinase Fgr (Homo sapiens, UniProt P09769); assay: Inhibition of FGR
[38] = Oral bioavailability in Sprague-Dawley rat at 10 mg/kg; format: ADME, organism-based; settings: in vivo; procedure, shortened: as §1
[39] = AUC (0 to infinity) in Sprague-Dawley rat at 10 mg/kg, po; format: ADME, organism-based; design: dose 10 mg/kg, route oral, time infinity; settings: plasma; procedure, shortened: as §5

Vascular endothelial growth factor receptor 3 (Homo sapiens), sequence (P35916 whole entry): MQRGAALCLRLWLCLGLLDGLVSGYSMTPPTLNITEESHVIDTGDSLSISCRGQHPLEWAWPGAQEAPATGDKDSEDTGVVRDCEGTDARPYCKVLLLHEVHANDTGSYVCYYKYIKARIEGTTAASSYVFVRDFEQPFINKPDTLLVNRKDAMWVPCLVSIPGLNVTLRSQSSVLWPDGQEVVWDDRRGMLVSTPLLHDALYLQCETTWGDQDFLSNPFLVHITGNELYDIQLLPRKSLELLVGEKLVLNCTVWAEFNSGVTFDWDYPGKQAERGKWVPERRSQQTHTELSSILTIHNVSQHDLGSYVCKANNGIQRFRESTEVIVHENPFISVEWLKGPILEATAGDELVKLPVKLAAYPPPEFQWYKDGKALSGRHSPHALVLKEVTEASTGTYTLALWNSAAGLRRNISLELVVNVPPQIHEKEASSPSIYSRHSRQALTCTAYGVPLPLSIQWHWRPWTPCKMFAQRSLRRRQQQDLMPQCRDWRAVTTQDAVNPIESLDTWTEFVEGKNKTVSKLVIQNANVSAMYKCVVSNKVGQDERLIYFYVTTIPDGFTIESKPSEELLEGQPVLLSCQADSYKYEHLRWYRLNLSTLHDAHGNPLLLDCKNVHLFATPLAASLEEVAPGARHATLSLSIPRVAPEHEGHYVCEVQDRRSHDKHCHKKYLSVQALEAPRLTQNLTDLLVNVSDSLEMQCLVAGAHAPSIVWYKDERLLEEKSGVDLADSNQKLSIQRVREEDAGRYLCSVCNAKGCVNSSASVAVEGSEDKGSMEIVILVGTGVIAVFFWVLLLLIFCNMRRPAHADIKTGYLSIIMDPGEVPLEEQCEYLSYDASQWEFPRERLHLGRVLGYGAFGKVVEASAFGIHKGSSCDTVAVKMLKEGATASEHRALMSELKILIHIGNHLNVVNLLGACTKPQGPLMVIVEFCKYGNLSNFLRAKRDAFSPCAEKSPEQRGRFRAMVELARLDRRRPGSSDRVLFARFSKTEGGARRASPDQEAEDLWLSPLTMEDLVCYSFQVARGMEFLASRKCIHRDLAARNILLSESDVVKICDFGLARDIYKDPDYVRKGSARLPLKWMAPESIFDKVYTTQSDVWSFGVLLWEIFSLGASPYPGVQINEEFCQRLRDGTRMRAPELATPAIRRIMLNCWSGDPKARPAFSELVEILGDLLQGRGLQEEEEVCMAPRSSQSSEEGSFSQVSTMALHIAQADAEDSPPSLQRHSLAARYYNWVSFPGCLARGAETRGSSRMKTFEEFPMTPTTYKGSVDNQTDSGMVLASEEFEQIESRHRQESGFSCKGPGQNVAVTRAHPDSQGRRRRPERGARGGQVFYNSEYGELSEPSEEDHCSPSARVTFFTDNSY
Mast/stem cell growth factor receptor Kit (Homo sapiens), sequence (P10721 whole entry): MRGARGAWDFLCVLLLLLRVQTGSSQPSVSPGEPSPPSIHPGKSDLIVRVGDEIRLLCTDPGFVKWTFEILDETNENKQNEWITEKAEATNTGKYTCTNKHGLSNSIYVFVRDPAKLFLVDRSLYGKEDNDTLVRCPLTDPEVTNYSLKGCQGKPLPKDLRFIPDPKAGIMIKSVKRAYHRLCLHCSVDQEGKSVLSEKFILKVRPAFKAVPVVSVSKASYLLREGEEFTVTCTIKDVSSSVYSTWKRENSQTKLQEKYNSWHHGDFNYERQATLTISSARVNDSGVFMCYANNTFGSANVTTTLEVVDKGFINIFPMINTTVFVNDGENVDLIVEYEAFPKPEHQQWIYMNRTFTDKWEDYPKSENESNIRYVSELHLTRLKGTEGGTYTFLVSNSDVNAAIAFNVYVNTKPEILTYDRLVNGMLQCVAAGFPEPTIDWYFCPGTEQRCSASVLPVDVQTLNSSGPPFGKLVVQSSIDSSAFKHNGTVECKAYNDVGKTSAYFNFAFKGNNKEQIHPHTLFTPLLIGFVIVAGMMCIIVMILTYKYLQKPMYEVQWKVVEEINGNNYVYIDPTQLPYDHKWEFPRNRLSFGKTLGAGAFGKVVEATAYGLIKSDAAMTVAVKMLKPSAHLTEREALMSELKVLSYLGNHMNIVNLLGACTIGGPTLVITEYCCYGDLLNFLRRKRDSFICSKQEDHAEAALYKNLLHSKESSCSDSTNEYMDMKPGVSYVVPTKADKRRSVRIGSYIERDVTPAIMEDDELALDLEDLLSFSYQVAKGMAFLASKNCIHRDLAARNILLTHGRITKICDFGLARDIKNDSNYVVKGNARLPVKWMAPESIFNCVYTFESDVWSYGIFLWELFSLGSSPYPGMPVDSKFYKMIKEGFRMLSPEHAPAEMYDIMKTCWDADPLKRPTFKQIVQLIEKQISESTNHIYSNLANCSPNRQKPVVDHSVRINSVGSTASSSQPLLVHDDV
Tyrosine-protein kinase Lck, sequence (P06239 whole entry): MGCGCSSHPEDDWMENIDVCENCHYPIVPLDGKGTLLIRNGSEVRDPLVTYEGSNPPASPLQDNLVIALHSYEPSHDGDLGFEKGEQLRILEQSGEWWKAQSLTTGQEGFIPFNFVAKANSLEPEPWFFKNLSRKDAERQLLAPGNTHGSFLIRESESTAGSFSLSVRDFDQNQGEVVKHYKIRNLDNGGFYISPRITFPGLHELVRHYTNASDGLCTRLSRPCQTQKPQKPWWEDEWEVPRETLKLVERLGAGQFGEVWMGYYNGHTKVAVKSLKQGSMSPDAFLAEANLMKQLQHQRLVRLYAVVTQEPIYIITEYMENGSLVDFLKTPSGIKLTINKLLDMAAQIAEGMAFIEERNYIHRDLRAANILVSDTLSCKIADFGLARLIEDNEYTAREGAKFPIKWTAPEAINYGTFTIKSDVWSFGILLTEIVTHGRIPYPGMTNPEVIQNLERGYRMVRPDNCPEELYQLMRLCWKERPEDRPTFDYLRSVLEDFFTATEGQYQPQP
Tyrosine-protein kinase Lyn, sequence (P07948 whole entry): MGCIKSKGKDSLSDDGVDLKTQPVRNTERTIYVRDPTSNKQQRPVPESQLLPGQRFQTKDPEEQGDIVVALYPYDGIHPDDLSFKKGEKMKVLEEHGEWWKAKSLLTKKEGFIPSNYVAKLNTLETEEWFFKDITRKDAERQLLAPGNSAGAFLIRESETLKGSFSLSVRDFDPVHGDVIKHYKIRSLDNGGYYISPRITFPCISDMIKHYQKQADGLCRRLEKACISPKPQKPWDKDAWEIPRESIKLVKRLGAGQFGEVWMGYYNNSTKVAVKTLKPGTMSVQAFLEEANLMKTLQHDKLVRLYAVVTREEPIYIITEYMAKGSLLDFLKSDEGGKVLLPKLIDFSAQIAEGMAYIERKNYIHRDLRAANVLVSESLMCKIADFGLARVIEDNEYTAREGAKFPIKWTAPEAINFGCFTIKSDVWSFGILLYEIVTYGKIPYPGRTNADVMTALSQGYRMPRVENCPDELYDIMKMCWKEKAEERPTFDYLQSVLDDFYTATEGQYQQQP
Vascular endothelial growth factor receptor 1, sequence (P17948 whole entry): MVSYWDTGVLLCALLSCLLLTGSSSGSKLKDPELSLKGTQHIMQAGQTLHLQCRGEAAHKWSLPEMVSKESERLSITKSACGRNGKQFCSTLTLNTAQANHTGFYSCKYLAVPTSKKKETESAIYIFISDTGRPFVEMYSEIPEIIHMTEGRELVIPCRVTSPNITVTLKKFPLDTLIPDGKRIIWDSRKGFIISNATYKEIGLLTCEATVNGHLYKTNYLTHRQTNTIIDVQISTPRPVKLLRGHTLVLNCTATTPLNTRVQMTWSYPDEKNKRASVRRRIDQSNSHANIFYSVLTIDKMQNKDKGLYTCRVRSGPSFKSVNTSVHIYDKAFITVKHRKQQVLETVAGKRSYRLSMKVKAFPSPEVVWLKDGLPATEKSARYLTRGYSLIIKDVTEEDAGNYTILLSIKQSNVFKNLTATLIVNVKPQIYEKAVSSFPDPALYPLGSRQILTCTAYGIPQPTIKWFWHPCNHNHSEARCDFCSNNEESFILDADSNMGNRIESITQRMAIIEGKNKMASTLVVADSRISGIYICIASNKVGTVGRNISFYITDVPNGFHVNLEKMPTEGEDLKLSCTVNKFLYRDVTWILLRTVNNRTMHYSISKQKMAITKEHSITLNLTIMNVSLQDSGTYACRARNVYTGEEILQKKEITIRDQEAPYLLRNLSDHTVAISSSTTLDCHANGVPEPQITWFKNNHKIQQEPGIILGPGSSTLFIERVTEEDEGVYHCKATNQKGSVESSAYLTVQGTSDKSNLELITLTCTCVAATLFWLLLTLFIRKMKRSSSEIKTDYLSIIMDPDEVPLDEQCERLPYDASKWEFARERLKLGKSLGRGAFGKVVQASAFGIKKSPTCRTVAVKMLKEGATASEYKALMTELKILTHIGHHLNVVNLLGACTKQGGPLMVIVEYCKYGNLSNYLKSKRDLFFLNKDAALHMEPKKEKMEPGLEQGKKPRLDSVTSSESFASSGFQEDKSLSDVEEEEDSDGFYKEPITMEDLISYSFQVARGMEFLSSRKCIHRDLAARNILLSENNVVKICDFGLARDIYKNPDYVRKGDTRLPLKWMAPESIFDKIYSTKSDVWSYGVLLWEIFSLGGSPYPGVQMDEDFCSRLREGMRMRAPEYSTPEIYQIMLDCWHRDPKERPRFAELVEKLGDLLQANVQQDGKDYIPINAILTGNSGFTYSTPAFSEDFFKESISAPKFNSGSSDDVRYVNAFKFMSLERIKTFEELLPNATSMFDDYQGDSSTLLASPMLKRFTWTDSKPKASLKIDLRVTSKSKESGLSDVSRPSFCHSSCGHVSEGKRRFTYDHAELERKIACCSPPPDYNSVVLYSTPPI
Aurora kinase B, sequence (Q96GD4 whole entry): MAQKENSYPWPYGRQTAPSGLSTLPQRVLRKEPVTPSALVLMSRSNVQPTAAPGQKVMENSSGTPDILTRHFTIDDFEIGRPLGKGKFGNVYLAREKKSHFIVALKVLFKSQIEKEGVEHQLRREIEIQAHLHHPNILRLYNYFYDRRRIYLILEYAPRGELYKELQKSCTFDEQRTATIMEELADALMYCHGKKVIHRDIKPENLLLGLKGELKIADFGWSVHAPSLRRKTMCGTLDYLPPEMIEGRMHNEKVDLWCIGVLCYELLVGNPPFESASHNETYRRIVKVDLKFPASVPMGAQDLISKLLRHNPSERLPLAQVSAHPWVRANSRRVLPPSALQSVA

| Compound | IC50 [1] [µM] | Vd [2] [L/kg] | IC50 [3] [nM] | AUC [4] [µM·h] | microsomal CLint at 1 µM [5] [µL/min/mg] | Stability (Liver microsomes [8]) [pmol/mg/h] | Cmax [9] [nM] | Stability (Liver microsomes [10]) [pmol/mg/h] | IC50 (Aurora kinase B) [nM] | Activity [11] | Stability (Liver microsomes [12]) [pmol/mg/h] | clearance [14] [mL/min/kg] | ED50 (Rattus norvegicus) [mg/kg] | Selectivity ratio (HUVEC [15]) | IC50 [16] [nM] | Activity [17] | Activity [19] | solubility [21] [µg/mL] | Activity [22] | half-life [23] [min] | further results |
| --- | --- | --- | --- | --- | --- | --- | --- | --- | --- | --- | --- | --- | --- | --- | --- | --- | --- | --- | --- | --- | --- |
| COCCNC(=O)c1cccc2cc(Oc3ccnc4cc(OC)c(OC)cc34)ccc12 | 20 | 1.13 | 1200 | 0.52 | 32 | 353 | 40 | 321 | 130 | Active | 125 | 8.87 | 0.04 | >100 | 275 | Active | Active | > 200 | Active | 96 | IC50 [6]: 73 nM; Tmax [7]: 2 h; AUC(0-inf) [13]: 3770 ng·h/mL; bioavailability [18]: 99%; Cp (Mus musculus [20]): 0.2 µM; IC50 (Angiopoietin-1 receptor): 25 µM; Stability (Liver microsomes [24]): 1.6 pmol/mg/h; Stability (Liver microsomes [25]): 1.6 pmol/mg/h; IC50 (HUVEC [26]): 1140 nM; IC50 [27]: 12 nM; Stability (Liver microsomes [28]): 125 pmol/mg/h; Cmax [29]: 543 ng/mL; IC50 (HUVEC [30]): 0.64 nM; IC50 (Aurora kinase A): 7.2 µM; microsomal CLint at 1 µM [31]: 48 µL/min/mg |
| COc1cc2nccc(Oc3ccc4c(C(=O)NC5CC5)cccc4c3)c2cc1OC | 20 | 1.04 | 330 | 0.32 | 31 | 60 | 20 | 357 | 118 | Active | 1.5 | 2.18 | 0.01 | >100 | 27 | Active | Active | > 200 | Active | 504 | Activity [32]: inactive; Tmax [33]: 2.5 h; Activity [6]: Active; IC50 [34]: 466 nM; Cp (Mus musculus [35]): 1 µM; Cmax [36]: 6150 ng/mL; IC50 [37]: 396 nM; bioavailability [38]: 66%; IC50 (Angiopoietin-1 receptor): 25 µM; Stability (Liver microsomes [24]): 153 pmol/mg/h; Stability (Liver microsomes [25]): 153 pmol/mg/h; IC50 (HUVEC [26]): 170 nM; Stability (Liver microsomes [28]): 1.5 pmol/mg/h; IC50 (HUVEC [30]): 0.91 nM; AUC(0-inf) [39]: 50200 ng·h/mL; IC50 (Aurora kinase A): 2 µM; microsomal CLint at 1 µM [31]: 21 µL/min/mg |
